Four compounds from publication PMC10448436 (Journal of medicinal chemistry, 2022) can be followed below.

In data set [1] the target is T1, TARP γ−8 (Rattus norvegicus, UniProt Q8VHW5).
T1 sequence (Q8VHW5 1-421): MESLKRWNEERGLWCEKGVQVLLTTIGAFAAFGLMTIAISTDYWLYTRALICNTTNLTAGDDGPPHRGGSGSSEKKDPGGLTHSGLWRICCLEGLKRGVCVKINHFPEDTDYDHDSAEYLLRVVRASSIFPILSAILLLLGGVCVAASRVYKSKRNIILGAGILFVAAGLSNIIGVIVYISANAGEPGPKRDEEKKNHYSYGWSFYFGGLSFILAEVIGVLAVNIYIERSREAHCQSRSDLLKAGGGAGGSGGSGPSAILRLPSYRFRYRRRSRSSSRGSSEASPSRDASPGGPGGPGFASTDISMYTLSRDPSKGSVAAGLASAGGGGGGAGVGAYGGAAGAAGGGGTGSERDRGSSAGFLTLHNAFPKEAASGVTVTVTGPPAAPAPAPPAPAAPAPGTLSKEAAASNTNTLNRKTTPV
Description: In vitro autoradiography on rat brain sections. It counts as binding. The essentials: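 Frozen rat brain sections (stored −80 °C) were pre-incubated in 50 mM Tris-HCl for 20 min at ambient temperature, then incubated with the 11C-labelled test compound. For blocking, unlabelled inhibitor (1 μM) was added to the incubation solution beforehand. Sections were washed three times in ice-cold buffer, dipped 10 s in cold water, cold-air dried and exposed to imaging plates. ROI radioactivity was read as PSL/mm2.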

In data set [2] the target is T1, TARP γ−8. Description: PET imaging in rat brain. In kind it is in vivo, Sprague-Dawley rats. In a few lines:
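Male Sprague-Dawley rats (210−230 g) were kept under 1–2% isoflurane. The 11C-labelled test compound was injected via tail-vein catheter (38.5 ± 2.8 MBq, 0.3 ± 0.2 nmol), followed by a dynamic 3D PET scan for 60 min, co-registered to an MR template. Decay-corrected data were expressed as SUV, and BPND maps were derived by SRTM. Mean ± SD, n = 3.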

The nature of data set [3]: In vitro stability of the formulated radioligand. In kind it is physicochemical. In a few lines: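 After HPLC purification, the radiotracer fraction was collected into Tween 80 and ethanol, evaporated and redissolved in 5 mL sterile normal saline. It was then passed through a 0.22 μm filter. The formulated solution was checked for radiolysis up to 90 min.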
The target of data set [4] is DOR (delta opioid receptor) (Homo sapiens, UniProt P41143). As to the kind of experiment: Off-target counter screen at 10 μM. In kind it is binding. The note with it: read-out: target inhibition, DOR.
The test system of data set [5] is ionotropic glutamate receptors (iGluR). As to the kind of experiment: Off-target counter screen at 10 μM. In kind it is binding. (In general: A counterscreen serves to expose hits that act by an unwanted route or on another target.)
The next data set in a line: Shake-flask logD7.4. It counts as physicochemical. The note with it: pH 7.4.
The target in the next data set is T2, 5-HT1A (Homo sapiens, UniProt P08908).
T2 sequence (P08908 1-422): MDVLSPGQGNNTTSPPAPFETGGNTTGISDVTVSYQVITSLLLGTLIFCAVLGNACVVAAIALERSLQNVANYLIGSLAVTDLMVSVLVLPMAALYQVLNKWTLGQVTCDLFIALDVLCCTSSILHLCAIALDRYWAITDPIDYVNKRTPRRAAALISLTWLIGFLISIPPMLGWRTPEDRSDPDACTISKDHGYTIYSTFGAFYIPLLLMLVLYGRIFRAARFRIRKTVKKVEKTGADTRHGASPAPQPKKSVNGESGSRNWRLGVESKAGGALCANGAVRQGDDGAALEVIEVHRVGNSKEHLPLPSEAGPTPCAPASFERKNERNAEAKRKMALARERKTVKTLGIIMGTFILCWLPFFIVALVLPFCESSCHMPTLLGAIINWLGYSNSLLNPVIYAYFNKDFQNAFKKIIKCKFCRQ
As to the kind of experiment: Off-target counter screen at 10 μM. In kind it is binding. The following applies: read-out: target inhibition, 5-HT1A.

A further data set relates to 5-HT1A, Alpha2C and DOR. Description: Follow-up binding assays, selectivity towards TARP γ−8. The note with it: follow-up 5-HT1A.
Another data set has as its target T3, Alpha2C (Homo sapiens, UniProt P18825).
T3 sequence (P18825 1-462): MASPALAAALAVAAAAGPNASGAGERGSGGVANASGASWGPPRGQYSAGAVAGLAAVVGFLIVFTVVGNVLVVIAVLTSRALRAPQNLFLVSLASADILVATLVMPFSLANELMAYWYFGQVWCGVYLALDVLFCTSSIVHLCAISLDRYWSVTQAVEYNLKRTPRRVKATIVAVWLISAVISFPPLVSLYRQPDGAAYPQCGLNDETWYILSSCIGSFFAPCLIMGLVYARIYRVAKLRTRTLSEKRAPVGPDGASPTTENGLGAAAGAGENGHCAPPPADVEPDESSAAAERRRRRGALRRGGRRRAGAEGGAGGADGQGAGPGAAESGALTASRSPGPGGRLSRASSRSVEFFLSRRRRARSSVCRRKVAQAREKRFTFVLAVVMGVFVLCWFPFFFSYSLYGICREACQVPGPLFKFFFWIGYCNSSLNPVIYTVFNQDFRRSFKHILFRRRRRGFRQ
Description: Off-target counter screen at 10 μM. It counts as binding. The note with it: read-out: target inhibition, Alpha2C.

The mark [6] stands for this setting: tracer [11C]8, blocking with 8 (1 μM).
Setting [7] is: tracer [11C]15, pretreatment with JNJ-55511118 (1 mg/kg), rat.

Sequence of DOR (delta opioid receptor) (P41143 whole entry): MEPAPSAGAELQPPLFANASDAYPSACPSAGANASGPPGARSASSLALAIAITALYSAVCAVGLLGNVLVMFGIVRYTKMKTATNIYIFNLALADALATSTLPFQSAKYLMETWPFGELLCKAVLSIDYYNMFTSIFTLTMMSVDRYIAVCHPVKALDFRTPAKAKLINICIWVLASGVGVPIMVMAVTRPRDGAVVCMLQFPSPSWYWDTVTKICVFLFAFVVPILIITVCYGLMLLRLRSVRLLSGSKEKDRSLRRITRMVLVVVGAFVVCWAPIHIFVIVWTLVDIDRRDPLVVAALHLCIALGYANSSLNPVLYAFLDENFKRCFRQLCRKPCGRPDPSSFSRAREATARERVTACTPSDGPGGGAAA

Consider `[11CH3]c1ccc2nc(C3CCC3)n(-c3ccc4[nH]c(=O)sc4c3)c2n1` [[^11C]8, 6-(2-cyclobutyl-5-[^11C]methyl-3H-imidazo[4,5-b]pyridin-3-yl)benzo[d]thiazol-2(3H)-one], for which, on TARP γ−8 [1] (setting [6]), the “change of bound radioactivity in cerebellum (reference region)” value is listed as “no notable change” and the “reduction of bound radioactivity in hippocampus” value is on record as 83%. In addition, the “maximum SUV in the brain” value on TARP γ−8 [2] (at 2.5 min, baseline, rat) is given as 0.4. Further, on TARP γ−8 [2] (rat PET, baseline), the “blood brain barrier penetration” value was “failed to penetrate the blood brain barrier”. Also, the “radiolysis in the formulated solution” value in data set [3] (up to 90 min) was “no radiolysis was observed”. The compound also showed an in vitro stability in [3] (up to 90 min after formulation) above 95%.

The inhibition is the percentage by which the read-out fell short of the control. A word on the logD: it is lipophilicity at a set pH, counting ionised and neutral species. A higher logD goes with a more lipophilic compound. With `Cc1ccc2nc(C3CCC3)n(-c3ccc4[nH]ncc4c3)c2n1` [Compound 15, 2-Cyclobutyl-3-(1H-indazol-5-yl)-5-methyl-3H-imidazo[4,5-b]pyridine], the inhibition at 10 µM (in data set [4]; on 5-HT1A; on Alpha2C) was above 50% throughout. In addition, in data set [5], the “interaction with related iGlu receptor family” value was “no substantial interaction”. Also, the logD in the data set “Shake-flask logD7.4” turned out to be 2.5 ± 0.01. Further, the “selectivity towards TARP γ−8 among any other tested CNS targets” value in the data set with 5-HT1A, Alpha2C and DOR is “greater than 750 fold”.

Take `O=c1[nH]c2ccc(-c3c(Cl)cccc3OC(F)(F)F)cc2[nH]1` [JNJ-55511118, reference compound]: the “reduction of uptake in hippocampus” value on TARP γ−8 [1] (tracer [11C]15, blocking with JNJ-55511118 (1 μM)) came to 77%. Further, on TARP γ−8 [2] (setting [7]), the “reduction of BPND values” is on record as 66–81% and the “reduction of radioactivity uptake in hippocampus based on AUC” value is reported as 35–47%.

`Cc1ccc2nc(C3CCC3)n(-c3ccc4[nH]c(=O)sc4c3)c2n1` [Compound 8, 6-(2-Cyclobutyl-5-methyl-3H-imidazo[4,5-b]pyridin-3-yl)benzo[d]thiazol-2(3H)-one]: in the data set “Shake-flask logD7.4”, the logD is 2.3 ± 0.06.
